Key:
Assay type in all cases: functional
ACHN = assay: Cytotoxicity against human ACHN cells assessed as cell growth at 0.01 uM after 48 hrs by sulforhodamine B assay; conditions: read-out: Activity
Method in brief: (§1)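 NCI-60 five-dose screen. Cells were grown in RPMI 1640 with 5% FBS and 2 mM L-glutamine and preincubated 24 h. Compound (DMSO stock) was tested at 0.01, 0.1, 1, 10 and 100 µM for 48 h at 37 °C. Cells were fixed in situ with cold TCA (final 10%) and stained with 0.4% SRB. A515 was read, and percent growth was calculated against time-zero and control plates.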

BT-549 = assay: Cytotoxicity against human BT549 cells assessed as cell growth at 0.01 uM after 48 hrs by sulforhodamine B assay; conditions: BT-549, 48 h, read-out: Activity; method in brief: as §1
NCI-H460 [1] = assay: Cytotoxicity against human NCI-H460 cells assessed as cell growth at 0.1 uM after 48 hrs by sulforhodamine B assay; conditions: NCI-H460, 48 h, read-out: Activity
COLO 205 [2] = assay: Cytotoxicity against human COLO205 cells assessed as cell growth at 0.1 uM after 48 hrs by sulforhodamine B assay; conditions: COLO 205, 48 h, read-out: Activity; method in brief: as §1
HCT-116 [3] = assay: Cytotoxicity against human HCT116 cells assessed as cell growth at 0.1 uM after 48 hrs by sulforhodamine B assay; conditions: HCT-116, 48 h, read-out: Activity
Method in brief: (§2)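 Five-dose NCI panel run at 0.01, 0.1, 1, 10 and 100 µM. Cells were in RPMI 1640 with 5% FBS and 2 mM L-glutamine, seeded at 5000–40,000 cells/well and pre-incubated 24 h. Drug was diluted from a DMSO stock into medium with 50 µg/ml gentamicin. Exposure was 48 h at 37 °C, 5% CO2. Cells were fixed with cold TCA and stained with 0.4% SRB, read at 515 nm. Percent growth came from time-zero, control and test absorbances.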

U-251 = assay: Cytotoxicity against human U251 cells assessed as cell growth at 0.1 uM after 48 hrs by sulforhodamine B assay; conditions: U-251, 48 h, read-out: Activity
786-0 [4] = assay: Cytotoxicity against human 786-0 cells assessed as cell growth at 0.1 uM after 48 hrs by sulforhodamine B assay; conditions: 786-0, 48 h, read-out: Activity; method in brief: as §1
CAKI-1 [5] = assay: Cytotoxicity against human Caki1 cells assessed as cell growth at 0.1 uM after 48 hrs by sulforhodamine B assay; conditions: CAKI-1, 48 h, read-out: Activity; method in brief: as §1
NCI-H460 [6] = assay: Cytotoxicity against human NCI-H460 cells assessed as cell growth at 100 uM after 48 hrs by sulforhodamine B assay; conditions: NCI-H460, 48 h, read-out: Activity
UO-31 = assay: Cytotoxicity against human UO31 cells assessed as cell growth at 100 uM after 48 hrs by sulforhodamine B assay; conditions: UO-31, 48 h, read-out: Activity
HL-60(TB) = assay: Cytotoxicity against human HL-60(TB) cells assessed as cell growth at 1 uM after 48 hrs by sulforhodamine B assay; conditions: HL-60, 48 h, read-out: Activity
Method in brief: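 NCI five-dose screen on the HL-60(TB) leukaemia line, grown in RPMI 1640 with 5% FBS and 2 mM L-glutamine and plated for 24 h before dosing. DMSO stocks were diluted in medium. Cells were exposed 48 h at 37 °C, then settled cells were fixed in 16% TCA (final) and stained with SRB, absorbance 515 nm. Percent growth = (Ti−Tz)/(C−Tz)×100, or (Ti−Tz)/Tz×100 when Ti<Tz.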

CAKI-1 [7] = assay: Cytotoxicity against human Caki1 cells assessed as cell growth at 1 uM after 48 hrs by sulforhodamine B assay; conditions: CAKI-1, 48 h, read-out: Activity; method in brief: as §1
NCI-H23 = assay: Cytotoxicity against human NCI-H23 cells assessed as cell growth at 10 uM after 48 hrs by sulforhodamine B assay; conditions: NCI-H23, 48 h, read-out: Activity
MDA-MB-468 = assay: Cytotoxicity against human MDA-MB-468 cells assessed as cell growth at 10 uM after 48 hrs by sulforhodamine B assay; conditions: MDA-MB-468, 48 h, read-out: Activity
SF-268 = assay: Cytotoxicity against human SF268 cells assessed as cell growth at 10 '-5 M after 48 hrs by sulforhodamine B assay; conditions: SF-268, 48 h, read-out: Activity
SK-OV-3 = assay: Cytotoxicity against human SKOV3 cells assessed as cell growth at 10 '-5 M after 48 hrs by sulforhodamine B assay; conditions: SK-OV-3, 48 h, read-out: Activity
786-0 [8] = assay: Cytotoxicity against human 786-0 cells assessed as cell growth at 10 '-5 M after 48 hrs by sulforhodamine B assay; conditions: 786-0, 48 h, read-out: Activity
Method in brief: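 Primary NCI-60 single-dose screen at 10 µM. Cells were grown in RPMI 1640 with 5% FBS and 2 mM L-glutamine and plated 24 h before drug addition. Compound was solubilized in DMSO, then exposed for 48 h at 37 °C under 5% CO2. Cells were TCA-fixed and stained with SRB, and absorbance was read at 515 nm. Growth was expressed relative to time-zero and untreated controls.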

CCRF-CEM = assay: Growth inhibition of human CCRF-CEM cells after 48 hrs by sulforhodamine B assay
Method in brief: (§3)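 Cells were in RPMI 1640 with 5% FBS and pre-incubated 24 h. Read-out was TCA fixation, SRB staining and absorbance at 515 nm. GI50 was the concentration where [(Ti−Tz)/(C−Tz)]×100 = 50, taken from log concentration vs % growth curves. It is given as ">" the top concentration when not reached.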

COLO 205 [9] = assay: Growth inhibition of human COLO205 cells after 48 hrs by sulforhodamine B assay; conditions: COLO 205, 48 h; for CC50: read-out: LC50 (the source's name); method in brief: as §3
HCC 2998 = assay: Growth inhibition of human HCC2998 cells after 48 hrs by sulforhodamine B assay; conditions: HCC 2998, 48 h; for CC50: read-out: LC50 (the source's name)
Method in brief: (§4)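 Adherent NCI-60 lines were grown in RPMI 1640 with 5% FBS and 2 mM L-glutamine, plated at 5000–40,000 cells/well and preincubated 24 h. They were then exposed to five concentrations (0.01–100 µM, from a DMSO stock) for 48 h at 37 °C, 5% CO2. Cells were fixed with cold TCA (10% final, 60 min, 4 °C) and stained with 0.4% SRB. Dye was solubilized in 10 mM Tris base and A515 read. GI50 was derived from time-zero, control and treated absorbances.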

SF-295 [10] = assay: Growth inhibition of human SF295 cells after 48 hrs by sulforhodamine B assay; conditions: SF-295, 48 h; for CC50: read-out: LC50 (the source's name); method in brief: as §4
SK-MEL-5 = assay: Growth inhibition of human SK-MEL-5 cells after 48 hrs by sulforhodamine B assay; conditions: SK-MEL-5, 48 h; method in brief: as §4
HCT-116 [11] = assay: Cytotoxicity against human HCT116 cells assessed as cell growth at 0.01 uM after 48 hrs by sulforhodamine B assay; conditions: HCT-116, 48 h, read-out: Activity; method in brief: as §2
SF-295 [12] = assay: Cytotoxicity against human SF295 cells assessed as cell growth at 0.01 uM after 48 hrs by sulforhodamine B assay; conditions: SF-295, 48 h, read-out: Activity

SMILES	growth at 0.01 µM (ACHN)	growth at 0.01 µM (BT-549)	growth at 0.1 µM (NCI-H460 [1])	growth at 0.1 µM (COLO 205 [2])	growth at 0.1 µM (HCT-116 [3])	growth at 0.1 µM (U-251)	growth at 0.1 µM (786-0 [4])	growth at 0.1 µM (CAKI-1 [5])	growth at 100 µM (NCI-H460 [6])	growth at 100 µM (UO-31)	growth at 1 µM (HL-60(TB))	growth at 1 µM (CAKI-1 [7])	growth at 10 µM (NCI-H23)	growth at 10 µM (MDA-MB-468)	growth at 10 µM (SF-268)	growth at 10 µM (SK-OV-3)	growth at 10 µM (786-0 [8])	GI50 (CCRF-CEM)	LC50 (CCRF-CEM)	TGI (CCRF-CEM)	further results
Cc1ccc2nc(Nc3c(C)cccc3C)sc2c1	97%	98%	103%	112%	103%	105%	97%	83%	51%	80%	56%	39%	58%	9%	61%	47.1%	57.8%	> 100 µM	> 100 µM	> 100 µM	TGI (COLO 205 [9]): > 100 µM; CC50 (COLO 205 [9]): > 100 µM; GI50 (HCC 2998): > 100 µM; TGI (HCC 2998): > 100 µM; CC50 (HCC 2998): > 100 µM; GI50 (SF-295 [10]): 0.725 µM; TGI (SF-295 [10]): > 100 µM; CC50 (SF-295 [10]): > 100 µM; LC50 (SK-MEL-5): > 100 µM; TGI (SK-MEL-5): > 100 µM; growth at 0.01 µM (HCT-116 [11]): 102%; growth at 0.01 µM (SF-295 [12]): 91%
Clc1cccc(Cl)c1Nc1nc2cccc(Cl)c2s1	99%	102%	96%	94%	99%	98%	94%	73%	-39%	-62%	63%	18%	-71%	-73%	-33.9%	6.87%	-59.7%	1.32 µM	> 100 µM	4.43 µM	GI50 (COLO 205 [9]): 1.4 µM; TGI (COLO 205 [9]): 2.81 µM; CC50 (COLO 205 [9]): 5.67 µM; GI50 (HCC 2998): 1.34 µM; TGI (HCC 2998): 2.78 µM; CC50 (HCC 2998): 5.74 µM; GI50 (SF-295 [10]): 0.459 µM; TGI (SF-295 [10]): 1.9 µM; CC50 (SF-295 [10]): 4.96 µM; GI50 (SK-MEL-5): 1 µM; LC50 (SK-MEL-5): 4.93 µM; TGI (SK-MEL-5): 2.22 µM; growth at 0.01 µM (HCT-116 [11]): 104%; growth at 0.01 µM (SF-295 [12]): 93%
